From PMC8592288 (Bioorganic chemistry, 2021)

Experiments:
[1] = system: RAW264.7; test: Griess assay, NO in IFNγ/LPS-activated RAW264.7 macrophages; type: cell-based, mouse; conditions: INFγ/LPS activated RAW264.7; 1,25(OH)2D3 20 nM, CTA 5 and 20 μM; 24-hour treatment
[2] = system: IL-1β; test: HTRF IL1β cytokine assay, supernatant of activated RAW264.7 macrophages; type: cell-based, mouse; conditions: INFγ/LPS activated RAW264.7; 1,25(OH)2D3 20 nM, CTA 20 μM
[3] = system: RAW264.7 cells; test: Cytotoxicity on RAW264.7 cells, CellTiter-Glo; type: cell-based, mouse; conditions: RAW264.7, concentrations up to 100 μM
[4] = system: CYP24A1; test: RT-PCR of VDR target gene CYP24A1 in Caco2 cells; type: cell-based, human
[5] = target: RARα (Homo sapiens, UniProt P10276); test: Gal4 hybrid reporter transcription assay in HEK293T cells; type: cell-based; conditions: 1 μM CTA, 16 h
RARα, sequence (P10276 183-417 limits assumed): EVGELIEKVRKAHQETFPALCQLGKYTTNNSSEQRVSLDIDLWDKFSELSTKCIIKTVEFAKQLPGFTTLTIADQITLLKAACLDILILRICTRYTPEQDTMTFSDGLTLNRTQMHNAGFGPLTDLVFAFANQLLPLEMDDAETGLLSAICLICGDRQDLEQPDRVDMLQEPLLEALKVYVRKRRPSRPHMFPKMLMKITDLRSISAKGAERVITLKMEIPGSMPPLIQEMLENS
In short: (§1)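 HEK293T cells transfected using Lipofectamine LTX with pFR-Luc, pRL-SV40 and pFA-CMV plasmids encoding Gal4 fusions of the human receptor LBDs. Cells then held 16 h in OptiMEM with penicillin/streptomycin, 1 μM test compound and 0.1% DMSO. Dual-Glo luciferase read-out. Controls: 0.1% DMSO, and 1 μM TO901317 or 1 μM tretinoin as reference agonists. Duplicates, four independent repeats.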

[6] = target: TRβ-LBD (Homo sapiens, UniProt P10828); test: Fluorescence polarization coactivator binding assay; type: biochemical
TRβ-LBD, sequence (P10828 217-461 limits assumed): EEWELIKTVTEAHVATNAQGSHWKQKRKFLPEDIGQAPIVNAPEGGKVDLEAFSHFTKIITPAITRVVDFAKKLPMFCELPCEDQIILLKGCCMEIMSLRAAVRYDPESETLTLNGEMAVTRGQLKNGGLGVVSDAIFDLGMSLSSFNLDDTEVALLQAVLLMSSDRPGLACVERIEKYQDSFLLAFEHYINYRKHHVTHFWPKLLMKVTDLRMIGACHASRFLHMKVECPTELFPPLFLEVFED
In short: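 TRβ-LBD used at 0.8 μM, with 7 nM Texas Red-SRC2–2 peptide and 1 μM triiodothyronine. Incubated 3 h at room temperature; fluorescence polarization measured at Ex/Em 595/615 nm. Two independent experiments in quadruplicate.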

[7] = target: T1, VDR (Homo sapiens, UniProt P11473); test: VDR transcription assay in the presence of 100 nM 1,25; type: cell-based
T1 sequence (P11473 1-427): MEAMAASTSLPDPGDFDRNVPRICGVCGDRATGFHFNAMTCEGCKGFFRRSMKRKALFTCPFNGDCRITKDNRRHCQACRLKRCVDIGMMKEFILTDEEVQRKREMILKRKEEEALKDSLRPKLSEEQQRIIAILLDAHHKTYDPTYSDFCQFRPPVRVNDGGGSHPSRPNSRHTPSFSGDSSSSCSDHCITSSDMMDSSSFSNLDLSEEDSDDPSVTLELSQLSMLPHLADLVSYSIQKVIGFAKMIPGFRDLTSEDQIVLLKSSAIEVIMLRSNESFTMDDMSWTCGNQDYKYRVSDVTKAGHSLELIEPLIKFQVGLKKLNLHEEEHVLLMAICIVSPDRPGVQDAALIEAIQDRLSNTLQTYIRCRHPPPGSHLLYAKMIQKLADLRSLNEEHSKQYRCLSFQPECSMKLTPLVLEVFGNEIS

[8] = system: IL-1β; test: RT-PCR of IL-1β in IFNγ/LPS-activated RAW264.7 macrophages; type: cell-based, mouse; conditions: INFγ/LPS activated RAW264.7, CTA 5 and 20 μM
[9] = system: iNOS; test: RT-PCR of iNOS in IFNγ/LPS-activated RAW264.7 macrophages; type: cell-based, mouse; conditions: INFγ/LPS activated RAW264.7, CTA 5 and 20 μM
[10] = system: ligand binding domain (LBD) of the VDR; conditions: two-hybrid assay; cited from earlier work
[11] = target: ERβ-LBD (Homo sapiens, UniProt Q92731); test: Fluorescence polarization coactivator binding assay; type: biochemical
ERβ-LBD, sequence (Q92731 264-498 limits assumed, species assumed): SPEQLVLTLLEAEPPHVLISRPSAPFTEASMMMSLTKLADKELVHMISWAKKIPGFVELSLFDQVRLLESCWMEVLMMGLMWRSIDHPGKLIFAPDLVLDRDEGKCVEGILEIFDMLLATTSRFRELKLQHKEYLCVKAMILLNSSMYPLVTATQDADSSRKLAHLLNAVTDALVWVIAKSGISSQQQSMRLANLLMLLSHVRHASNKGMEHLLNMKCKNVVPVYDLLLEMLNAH
In short: (§2)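 For ERα and ERβ, 1 μM LBD was mixed with 7 nM Texas Red-SRC2–2 coactivator peptide and 100 nM estradiol. After 3 h at room temperature, fluorescence polarization was read at Ex/Em 595/615 nm. Two independent experiments in quadruplicate.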

[12] = target: LXR α (Homo sapiens, UniProt Q13133); test: Gal4 hybrid reporter transcription assay in HEK293T cells; type: cell-based; conditions: 1 μM CTA, 16 h
LXR α, sequence (Q13133 209-447 limits assumed): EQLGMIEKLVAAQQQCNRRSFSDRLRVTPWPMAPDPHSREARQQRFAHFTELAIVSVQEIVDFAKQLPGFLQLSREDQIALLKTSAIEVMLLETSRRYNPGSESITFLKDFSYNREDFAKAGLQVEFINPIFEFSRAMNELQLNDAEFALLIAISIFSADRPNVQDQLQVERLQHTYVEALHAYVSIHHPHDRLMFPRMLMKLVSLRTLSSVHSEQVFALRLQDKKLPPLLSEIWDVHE
In short: as §1

[13] = target: AR-LBD (Homo sapiens, UniProt P10275); test: Fluorescence polarization coactivator binding assay; type: biochemical
AR-LBD, sequence (P10275 669-900 limits assumed): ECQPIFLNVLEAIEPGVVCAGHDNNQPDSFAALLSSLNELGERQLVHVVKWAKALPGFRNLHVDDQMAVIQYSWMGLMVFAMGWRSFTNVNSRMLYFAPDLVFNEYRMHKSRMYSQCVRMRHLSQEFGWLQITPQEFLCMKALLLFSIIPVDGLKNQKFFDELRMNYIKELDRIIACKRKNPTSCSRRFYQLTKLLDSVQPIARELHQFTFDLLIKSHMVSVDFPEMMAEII
In short: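 Coactivator recruitment read by fluorescence polarization. AR-LBD at 5 μM with 7 nM Texas Red-labelled SRC2–3 peptide and 100 nM dihydrotestosterone. Incubated 3 h at room temperature, then read at Ex/Em 595/615 nm. Two independent experiments, each in quadruplicate.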

[14] = target: hFXR (Homo sapiens, UniProt Q96RI1); test: FXR transcription assay, BSEP-luciferase in HeLa cells; type: cell-based; conditions: 24 h
hFXR, sequence (Q96RI1 whole entry): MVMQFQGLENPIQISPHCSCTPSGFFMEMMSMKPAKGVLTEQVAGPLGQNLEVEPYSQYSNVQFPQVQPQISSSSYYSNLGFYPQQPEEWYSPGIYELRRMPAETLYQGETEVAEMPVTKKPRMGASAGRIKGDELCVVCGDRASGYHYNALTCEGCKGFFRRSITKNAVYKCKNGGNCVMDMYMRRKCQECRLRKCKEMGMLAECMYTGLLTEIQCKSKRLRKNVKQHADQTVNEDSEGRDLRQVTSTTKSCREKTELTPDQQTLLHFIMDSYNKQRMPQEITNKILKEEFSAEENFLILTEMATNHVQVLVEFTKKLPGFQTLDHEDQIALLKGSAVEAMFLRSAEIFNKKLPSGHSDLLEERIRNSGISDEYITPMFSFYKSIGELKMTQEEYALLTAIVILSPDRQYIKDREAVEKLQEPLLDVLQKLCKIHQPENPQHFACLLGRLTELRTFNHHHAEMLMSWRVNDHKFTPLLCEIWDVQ
hFXR, sequence (P19793 whole entry partner): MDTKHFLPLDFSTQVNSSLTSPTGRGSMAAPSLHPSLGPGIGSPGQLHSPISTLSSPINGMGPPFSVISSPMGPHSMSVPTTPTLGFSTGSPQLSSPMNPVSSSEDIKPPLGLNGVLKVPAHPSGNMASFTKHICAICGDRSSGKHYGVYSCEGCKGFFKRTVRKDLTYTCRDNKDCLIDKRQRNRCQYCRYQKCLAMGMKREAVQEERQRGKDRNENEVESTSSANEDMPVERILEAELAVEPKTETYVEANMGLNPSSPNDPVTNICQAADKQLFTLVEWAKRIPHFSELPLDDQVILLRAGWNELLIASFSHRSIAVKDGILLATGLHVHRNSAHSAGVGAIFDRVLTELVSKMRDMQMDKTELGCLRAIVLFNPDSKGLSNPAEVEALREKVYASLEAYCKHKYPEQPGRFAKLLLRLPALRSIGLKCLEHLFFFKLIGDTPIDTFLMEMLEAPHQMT
In short: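 HeLa cells grown in DMEM high glucose with 10% FCS, seeded at 8000 cells/well 24 h before transfection, then switched to 0.5% charcoal-stripped FCS. Calcium phosphate co-transfection with pcDNA3-hFXR, pSG5-hRXR, a BSEP promoter-luciferase (pGL3basic) reporter and pRL-SV40. Test compound added in 0.1% DMSO in phenol red-free medium for 24 h. Dual-Glo luciferase read-out. Controls: 0.1% DMSO and 1 μM GW4064. Triplicates, four independent repeats.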

[15] = target: T1, VDR; test: VDR-mediated transcription assay, CYP24A1-luciferase reporter in HEK293 cells; type: cell-based; conditions: HEK293, maximum reached before decrease due to toxicity
In short: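 HEK293 cells grown in DMEM high glucose with NEAA, 10 mM HEPES and 10% FBS. Transfected with VDR-CMV and CYP24A1 promoter-luciferase plasmids (Lipofectamine LTX/PLUS) for 16 h at 37 °C. Cells replated at 400,000 cells/mL onto Matrigel-treated 384-well plates for 4 h. […] Bright-Glo luminescence; n = 8; non-linear regression.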

[16] = target: GST-hPXR-LBD (Homo sapiens, UniProt O75469); test: TR-FRET competition assay for PXR; type: binding; conditions: CTA at 10 or 50 μM
GST-hPXR-LBD, sequence (O75469 146-433 limits assumed): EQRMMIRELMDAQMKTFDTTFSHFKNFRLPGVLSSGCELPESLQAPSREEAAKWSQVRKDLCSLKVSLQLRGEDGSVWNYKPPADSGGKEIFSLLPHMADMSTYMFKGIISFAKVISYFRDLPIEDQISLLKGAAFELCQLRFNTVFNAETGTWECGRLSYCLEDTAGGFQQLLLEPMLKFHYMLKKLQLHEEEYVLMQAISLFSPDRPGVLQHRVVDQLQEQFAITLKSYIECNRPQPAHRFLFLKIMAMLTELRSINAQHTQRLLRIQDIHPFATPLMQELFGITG
In short: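 TR-FRET competition in pH 7.5 buffer (50 mM Tris, 50 mM KCl, 20 mM MgCl2, 1 mM CHAPS, 0.1 mg/mL BSA, 0.05 mM DTT). Test compound added in DMSO (0.4% final); TO901317 as positive control. After 30 min, excitation 340 nm, ratio 520/490 nm ×10000. n = 8.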

[17] = target: TRα-LBD (Homo sapiens, UniProt P10827); test: Fluorescence polarization coactivator binding assay; type: biochemical
TRα-LBD, sequence (P10827 148-410 isoform P10827-2 limits assumed): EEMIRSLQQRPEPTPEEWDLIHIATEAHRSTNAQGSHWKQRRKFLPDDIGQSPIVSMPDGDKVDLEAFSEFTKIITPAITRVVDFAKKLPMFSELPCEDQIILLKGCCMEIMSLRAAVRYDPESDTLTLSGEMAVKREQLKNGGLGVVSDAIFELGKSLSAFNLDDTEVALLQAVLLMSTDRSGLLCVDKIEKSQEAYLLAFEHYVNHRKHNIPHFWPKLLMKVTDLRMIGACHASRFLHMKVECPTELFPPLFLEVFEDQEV
In short: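 FP coactivator binding with TRα-LBD (1 μM), Texas Red-labelled SRC2–2 (7 nM) and triiodothyronine (100 nM). Incubated 3 h at room temperature; polarization read at 595/615 nm (Ex/Em). Two independent experiments, quadruplicate wells.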

[18] = target: PPARγ-LBD (Homo sapiens, UniProt P37231); test: Fluorescence polarization coactivator binding assay; type: biochemical
PPARγ-LBD, sequence (P37231 238-503 limits assumed, species assumed): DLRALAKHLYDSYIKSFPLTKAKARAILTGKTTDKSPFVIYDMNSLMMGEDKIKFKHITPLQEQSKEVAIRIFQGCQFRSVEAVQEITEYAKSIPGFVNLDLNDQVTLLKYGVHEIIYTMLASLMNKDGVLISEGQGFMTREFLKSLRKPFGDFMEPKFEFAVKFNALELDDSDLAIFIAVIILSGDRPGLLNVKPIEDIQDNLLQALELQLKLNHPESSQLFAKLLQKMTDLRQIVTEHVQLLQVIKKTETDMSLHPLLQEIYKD
In short: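 Mix of PPARγ-LBD (5 μM), Texas Red-labelled DRIP2 coactivator peptide (7 nM) and rosiglitazone (5 μM). Held 3 h at room temperature, then fluorescence polarization read at Ex/Em 595/615 nm. Two independent experiments in quadruplicate.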

[19] = system: CYP24A1; conditions: at 7.5 μM; cited from earlier work
[20] = target: RXRα-LBD (Homo sapiens, UniProt P19793); test: Fluorescence polarization coactivator binding assay; type: biochemical
RXRα-LBD, sequence (P19793 227-458 limits assumed): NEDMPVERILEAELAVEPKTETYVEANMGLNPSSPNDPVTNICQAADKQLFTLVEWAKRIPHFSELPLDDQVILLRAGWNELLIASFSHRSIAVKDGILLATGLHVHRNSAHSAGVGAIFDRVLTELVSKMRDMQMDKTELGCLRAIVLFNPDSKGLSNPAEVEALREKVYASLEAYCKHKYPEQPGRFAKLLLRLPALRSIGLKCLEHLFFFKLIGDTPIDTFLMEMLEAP
In short: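 RXRα-LBD (1 μM) combined with Texas Red-SRC2–3 peptide (7 nM) and bexarotene (2 μM). Incubated 3 h at room temperature; polarization detected at 595/615 nm. Two independent experiments, each in quadruplicate.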

[21] = target: GST-CAR-LBD (Homo sapiens, UniProt Q14994); test: TR-FRET coactivator binding assay for CAR; type: biochemical; conditions: CTA at 10 or 50 μM
GST-CAR-LBD, sequence (Q14994 109-352 limits assumed): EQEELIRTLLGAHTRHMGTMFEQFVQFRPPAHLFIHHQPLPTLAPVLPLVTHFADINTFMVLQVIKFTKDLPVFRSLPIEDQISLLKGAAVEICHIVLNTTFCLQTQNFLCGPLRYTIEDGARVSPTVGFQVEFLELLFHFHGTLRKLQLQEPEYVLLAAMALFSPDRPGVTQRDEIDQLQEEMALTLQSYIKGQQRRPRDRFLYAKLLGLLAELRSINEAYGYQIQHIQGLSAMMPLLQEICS

[22] = target: ERα-LBD (Homo sapiens, UniProt P03372); test: Fluorescence polarization coactivator binding assay; type: biochemical
ERα-LBD, sequence (P03372 311-547 limits assumed, species assumed): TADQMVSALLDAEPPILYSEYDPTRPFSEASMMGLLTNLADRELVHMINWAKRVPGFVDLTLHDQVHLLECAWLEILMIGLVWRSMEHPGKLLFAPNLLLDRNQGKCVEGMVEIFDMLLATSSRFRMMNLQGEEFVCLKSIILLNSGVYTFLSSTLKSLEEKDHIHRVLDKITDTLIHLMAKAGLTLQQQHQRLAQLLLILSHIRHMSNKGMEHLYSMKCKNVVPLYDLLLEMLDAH
In short: as §2

[23] = target: LXR β (Homo sapiens, UniProt P55055); test: Gal4 hybrid reporter transcription assay in HEK293T cells; type: cell-based; conditions: 1 μM CTA, 16 h
LXR β, sequence (P55055 222-460 limits assumed): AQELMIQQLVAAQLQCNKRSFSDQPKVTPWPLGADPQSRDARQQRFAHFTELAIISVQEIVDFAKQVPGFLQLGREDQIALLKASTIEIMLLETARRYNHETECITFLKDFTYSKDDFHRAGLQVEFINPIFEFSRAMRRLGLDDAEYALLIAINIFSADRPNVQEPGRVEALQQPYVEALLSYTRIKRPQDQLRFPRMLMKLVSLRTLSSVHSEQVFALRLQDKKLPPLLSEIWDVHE
In short: as §1

[24] = subcutaneous administration; cited from earlier work
[25] = system: HEK293 cells; test: Viability assay, CellTiter-Glo; type: cell-based; conditions: HEK293, 18 h exposure
In short: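 HEK293 cells transfected and dosed as in the VDR transcription assay. After 18 h at 37 °C, 5% CO2, CellTiter-Glo luminescence measured (intracellular ATP). Eight measurements per concentration, averaged with SEM. LD50 derived by non-linear regression.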

[26] = target: T2, Danio Rerio vitamin D receptor ligand binding domain (Danio rerio, UniProt Q9PTN2 156-453); test: crystal structure
T2 sequence (looked up): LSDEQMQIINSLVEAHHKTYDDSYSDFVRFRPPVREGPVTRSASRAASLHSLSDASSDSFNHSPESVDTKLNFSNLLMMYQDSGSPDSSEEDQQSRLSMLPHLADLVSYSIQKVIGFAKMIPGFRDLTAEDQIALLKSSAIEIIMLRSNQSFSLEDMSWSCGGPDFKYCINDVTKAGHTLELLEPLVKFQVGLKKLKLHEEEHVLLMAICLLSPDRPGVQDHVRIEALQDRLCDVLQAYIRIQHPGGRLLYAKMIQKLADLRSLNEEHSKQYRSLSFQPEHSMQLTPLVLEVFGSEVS

In the case of C=C1/C(=C\C=C2/CCC[C@]3(C)[C@@H]([C@H](C)CCCC(C)(C)O)CC[C@@H]23)C[C@@H](O)C[C@@H]1O [1,25(OH)2D3, 1α,25-dihydroxyvitamin D3, reference compound], the “production of NO in comparison to vehicle” value [1] is reported as “reduced the production of NO” and the “IL-1β protein (HTRF)” value [2] is reported as “Reduced IL-1β protein”.

For C=C1/C(=C\C=C2/CCC[C@]3(C)[C@@H]([C@H](C)CC(=O)O)CC[C@@H]23)C[C@@H](O)C[C@@H]1O [CTA, (R)-3-((1R,3aS,7aR,E)-4-((Z)-2-((3S,5R)-3,5-dihydroxy-2-methylenecyclohexylidene)ethylidene)-7a-methyloctahydro-1H-inden-1-yl)butanoic acid], the “cytotoxic effects (luminescence viability assay)” value [3] was “absence of any cytotoxic effects”, the “expression of CYP24A1 in the presence of 1,25(OH)2D3” value ([4]; Caco2, 18 h, co-treatment with 1,25(OH)2D3) was “strongly induced” and the “CYP24A1 upregulation compared to lithocholic acid at 10 μM” value ([4]; intestinal cells (Caco2), CTA at 10 μM) was 100 fold. The “activation of retinoic acid receptor” value [5] was “not activated”, the “activation of thyroid receptor TRβ” value [6] was “not activated” and the IC50 [7] was 72.2 µM. The “IL-1β gene transcription (RT-PCR)” value [8] was “reduction of gene transcription was observed”, the “iNOS gene transcription (RT-PCR)” value [9] was “reduction of gene transcription was observed” and the “recruitment of SRC-1 to VDR LBD” value [10] was “induces recruitment of SRC-1”. The “activation of estrogen receptor ERβ” value [11] was “not activated”, the “activation of liver X receptor α” value [12] was “not activated” and the “activation of androgen receptor” value [13] was “not activated”. The “activation of farnesoid X receptor” value [14] was “not activated”, the “production of NO in comparison to vehicle” value [1] was “significant reduction” and the “level of activation of gene expression in comparison to 100 nM 1,25(OH)2D3” value [15] was 30%. For the same molecule, the “binding to PXR” value [16] was “did not bind”, the “activation of thyroid receptor TRα” value [17] was “not activated” and the “activation of peroxisome proliferator-activated receptor” value [18] was “not activated”. For the same molecule, the “CYP24A1 upregulation in DU145 cells” value [19] was 9 fold, the “activation of retinoid X receptor” value [20] was “not activated” and the “induction of CAR-coactivator interactions” value [21] was “did not bind to PXR or induce CAR-coactivator interactions”. For the same molecule, the “activation of estrogen receptor ERα” value [22] was “not activated”, the “activation of liver X receptor β” value [23] was “not activated” and the antirachitic activity [24] was “antirachitic activity”. The “LD50 (Cell-titer Glo viability)” value [25] was 96.0 µM and the “IL-1β protein (HTRF)” value [2] was “Reduced IL-1β protein”.

In the case of C=C1/C(=C\C=C2/CCC[C@]3(C)[C@@H]([C@H](C)CC(=O)OC)CC[C@@H]23)C[C@@H](O)C[C@@H]1O [CTA-ME, Methyl (R)-3-((1R,3aS,7aR,E)-4-((Z)-2-((3S,5R)-3,5-dihydroxy-2-methylenecyclohexylidene)ethylidene)-7a-methyloctahydro-1H-inden-1-yl)butanoate], the IC50 [7] is listed as 8.16 µM, the “level of activation of gene expression in comparison to 100 nM 1,25(OH)2D3” value [15] is listed as 30% and the antirachitic activity [24] is listed as “antirachitic activity”. For the same molecule, the “LD50 (Cell-titer Glo viability)” value [25] was 13.9 µM.

B1: coactivator MED1 NR2 peptide (peptide)
peptide: NHPMLMNLLKDN
B1: binds [26].
